pEC50, pIC50: −log10 of the molar value. Counter-ions that a name gives are not always drawn.
Assays:
[1] = target: Serine/threonine-protein kinase pim-1 (Homo sapiens, UniProt P11309); assay: Inhibition of recombinant human Pim1 expressed in bacterial expression system using histone H1 as substrate after 30 mins by ADP-Glo reagent based luminescence assay
Outline: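 Recombinant human Pim-1 (bacterially expressed) with histone H1 at 0.8 µg/µL, 10 µM ATP, in 40 mM Tris pH 7.5, 20 mM MgCl₂ and 0.1 mg/mL BSA, for 30 min at 30 °C. ADP-Glo reagent stops the reaction (50 min, rt), then detection reagent is added (1 h, rt) and luminescence is read.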

CDK2/Cyclin A2 = CDK2/Cyclin A2 (Homo sapiens, UniProt P24941); assay: Inhibition of human CDK2/CyclinA using histone H1 as substrate after 30 mins by ADP-Glo reagent based luminescence assay; assay type: protein-complex assay
CDK9/cyclin T1 = CDK9/cyclin T1 (Homo sapiens, UniProt P50750); assay: Inhibition of recombinant human CDK9/CyclinT expressed in baculovirus infected Sf9 insect cells using YSPTSPSYSPTSPSYSPTSPSKKKK as substrate after 30 mins by ADP-Glo reagent based luminescence assay
[2] = target: Dual specificity tyrosine-phosphorylation-regulated kinase 1A (Rattus norvegicus, UniProt Q63470)
[3] = target: T1, Serine/threonine-protein kinase haspin (Homo sapiens, UniProt Q8TF76); assay: Inhibition of recombinant human haspin kinase domain (470 to 798 residues) expressed in bacterial expression system using histone H3 peptide as substrate after 30 mins by ADP-Glo reagent based luminescence assay
T1 sequence (Q8TF76 whole entry): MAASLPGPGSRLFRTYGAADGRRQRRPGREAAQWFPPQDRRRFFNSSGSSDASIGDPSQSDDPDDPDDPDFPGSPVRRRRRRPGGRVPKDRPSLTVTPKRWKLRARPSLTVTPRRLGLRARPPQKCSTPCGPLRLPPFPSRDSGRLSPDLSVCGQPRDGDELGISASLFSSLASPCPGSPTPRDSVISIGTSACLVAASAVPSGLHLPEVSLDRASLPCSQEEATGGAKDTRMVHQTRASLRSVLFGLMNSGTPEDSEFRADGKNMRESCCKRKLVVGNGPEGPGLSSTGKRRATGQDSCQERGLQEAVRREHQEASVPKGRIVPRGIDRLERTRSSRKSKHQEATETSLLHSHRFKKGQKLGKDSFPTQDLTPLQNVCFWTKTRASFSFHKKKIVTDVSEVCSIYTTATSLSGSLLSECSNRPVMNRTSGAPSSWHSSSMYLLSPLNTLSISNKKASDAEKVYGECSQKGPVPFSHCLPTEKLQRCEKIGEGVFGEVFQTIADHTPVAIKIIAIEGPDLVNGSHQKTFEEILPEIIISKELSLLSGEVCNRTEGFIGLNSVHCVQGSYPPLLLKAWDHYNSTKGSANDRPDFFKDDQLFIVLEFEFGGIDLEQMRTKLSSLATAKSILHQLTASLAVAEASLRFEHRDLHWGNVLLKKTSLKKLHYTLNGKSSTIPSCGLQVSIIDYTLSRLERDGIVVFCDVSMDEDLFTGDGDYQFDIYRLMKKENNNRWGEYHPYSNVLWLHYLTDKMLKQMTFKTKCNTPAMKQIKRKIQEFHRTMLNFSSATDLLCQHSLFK

[4] = target: Dual specificity protein kinase CLK1 (Mus musculus, UniProt P22518)
KU812 cell line = assay: Cytotoxicity against human KU812 cells assessed as reduction in cell viability after 48 hrs by MTT assay; assay type: functional, cell-based; settings: KU812, 48 h
[5] = target: Glycogen synthase kinase-3 (Sus scrofa, UniProt B2LUN4+I6LNT8)

CDK9/cyclin T1, sequence (O60563 whole entry): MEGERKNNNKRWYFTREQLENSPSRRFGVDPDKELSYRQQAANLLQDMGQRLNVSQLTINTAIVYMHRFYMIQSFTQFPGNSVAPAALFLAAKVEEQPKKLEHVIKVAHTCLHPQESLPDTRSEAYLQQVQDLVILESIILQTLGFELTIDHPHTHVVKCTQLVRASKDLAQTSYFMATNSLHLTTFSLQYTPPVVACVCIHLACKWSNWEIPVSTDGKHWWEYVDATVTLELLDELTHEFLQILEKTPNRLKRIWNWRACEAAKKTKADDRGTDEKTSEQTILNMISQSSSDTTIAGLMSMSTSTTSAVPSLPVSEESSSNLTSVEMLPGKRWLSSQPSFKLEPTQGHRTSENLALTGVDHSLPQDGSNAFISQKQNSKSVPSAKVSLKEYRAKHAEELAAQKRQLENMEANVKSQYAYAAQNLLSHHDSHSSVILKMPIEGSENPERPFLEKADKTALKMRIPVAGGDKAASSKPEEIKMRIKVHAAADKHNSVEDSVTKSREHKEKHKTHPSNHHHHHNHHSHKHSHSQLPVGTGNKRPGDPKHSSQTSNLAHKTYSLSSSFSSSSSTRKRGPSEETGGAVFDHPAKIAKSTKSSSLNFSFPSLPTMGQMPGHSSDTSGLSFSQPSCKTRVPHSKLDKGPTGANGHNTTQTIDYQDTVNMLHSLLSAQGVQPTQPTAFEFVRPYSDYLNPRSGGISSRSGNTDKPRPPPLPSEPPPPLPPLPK
CDK9/cyclin T1, sequence (P50750 whole entry): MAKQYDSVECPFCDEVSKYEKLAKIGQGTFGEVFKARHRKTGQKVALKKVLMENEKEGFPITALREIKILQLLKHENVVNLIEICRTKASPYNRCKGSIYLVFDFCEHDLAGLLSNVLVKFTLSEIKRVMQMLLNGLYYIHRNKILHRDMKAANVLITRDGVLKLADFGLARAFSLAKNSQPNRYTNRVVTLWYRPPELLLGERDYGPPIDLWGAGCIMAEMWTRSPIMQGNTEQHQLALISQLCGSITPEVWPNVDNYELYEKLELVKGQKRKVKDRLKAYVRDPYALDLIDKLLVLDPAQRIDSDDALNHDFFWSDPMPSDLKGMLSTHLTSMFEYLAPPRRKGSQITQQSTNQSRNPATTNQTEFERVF
Dual specificity protein kinase CLK1, sequence (P22518 whole entry): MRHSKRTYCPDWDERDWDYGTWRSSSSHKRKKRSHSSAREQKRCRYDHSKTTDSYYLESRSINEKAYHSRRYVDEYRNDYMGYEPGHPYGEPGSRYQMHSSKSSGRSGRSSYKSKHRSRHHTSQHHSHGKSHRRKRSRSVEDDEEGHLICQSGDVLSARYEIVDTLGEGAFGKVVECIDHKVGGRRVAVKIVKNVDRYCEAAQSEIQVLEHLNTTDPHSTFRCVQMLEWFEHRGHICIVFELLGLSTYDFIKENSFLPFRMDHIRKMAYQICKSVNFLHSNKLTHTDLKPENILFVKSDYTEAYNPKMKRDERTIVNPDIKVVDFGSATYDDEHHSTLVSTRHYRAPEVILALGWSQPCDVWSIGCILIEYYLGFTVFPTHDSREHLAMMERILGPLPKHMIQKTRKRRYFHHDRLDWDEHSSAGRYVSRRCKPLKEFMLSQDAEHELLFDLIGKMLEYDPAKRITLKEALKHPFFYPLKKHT
Serine/threonine-protein kinase pim-1, sequence (P11309 whole entry): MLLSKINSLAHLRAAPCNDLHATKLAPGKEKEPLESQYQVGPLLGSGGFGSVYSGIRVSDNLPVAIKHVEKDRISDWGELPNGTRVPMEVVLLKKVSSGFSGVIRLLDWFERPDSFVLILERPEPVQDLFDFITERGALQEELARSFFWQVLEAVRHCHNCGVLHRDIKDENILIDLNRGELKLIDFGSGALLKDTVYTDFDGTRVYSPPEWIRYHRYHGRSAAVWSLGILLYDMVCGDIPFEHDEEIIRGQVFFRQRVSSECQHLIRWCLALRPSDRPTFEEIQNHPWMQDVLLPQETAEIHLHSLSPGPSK

Row | SMILES | pIC50 [1] | pIC50 (CDK2/Cyclin A2) | pIC50 (CDK9/cyclin T1) | pIC50 [2] | pIC50 [3] | pIC50 [4] | pEC50 (KU812 cell line) | IC50 [5] [µM]
1 | Nc1ccc(Nc2nc3ccccc3nc2C(=O)O)cc1 | < 5.00 |  |  |  |  |  |  | 
2 | Nc1cccc(Nc2nc3ccccc3nc2C(=O)[O-])c1.[K+] | 5.55 | < 5.00 | < 5.00 | 5.78 | < 5.00 | < 5.00 | 4.20 | > 10
3 | O=C(O)c1nc2ccccc2nc1Nc1ccc2[nH]ccc2c1 | < 5.00 |  |  |  |  |  |  | 
4 | CN1CCC(c2ccc(Nc3nc4ccccc4nc3C(=O)O)cc2)CC1 | < 5.00 |  |  |  |  |  |  | 
5 | O=C(O)c1nc2ccccc2nc1Nc1cccc(O)c1 |  | < 5.00 | < 5.00 |  | < 5.00 | < 5.00 | 4.41 | > 10
6 | CCOC(=O)c1nc2ccccc2nc1Nc1ccc(N)cc1 | < 5.00 |  |  |  |  |  |  | 
7 | O=C(O)c1nc2ccccc2nc1Nc1ccc(O)cc1 | 6.54 | < 5.00 | < 5.00 | 7.01 | < 5.00 | < 5.00 | 4.38 | > 10
8 | CCOC(=O)c1nc2ccccc2nc1Nc1ccccc1O | < 5.00 |  |  |  |  |  |  | 
9 | CCOC(=O)c1nc2ccccc2nc1Nc1cccc(N)c1 | < 5.00 |  |  |  |  |  |  | 
10 | O=C(O)c1nc2ccccc2nc1Nc1ccccc1O | 6.12 | < 5.00 | < 5.00 | 6.13 | < 5.00 | < 5.00 | 3.75 | > 10
11 | CCOC(=O)c1nc2ccccc2nc1Nc1ccc(C2CCN(C)CC2)cc1 | < 5.00 |  |  |  |  |  |  | 
12 | NC(=O)c1nc2ccccc2nc1Nc1cccc(N2CCOCC2)c1 | < 5.00 |  |  |  |  |  |  | 
13 | Cc1ccc(NC(=O)c2ccc(CN3CCN(C)CC3)cc2)cc1Nc1nccc(-c2cccnc2)n1 [IMATINIB MESYLATE] |  |  |  |  |  |  | 6.22 | 
14 | CCOC(=O)c1nc2ccccc2nc1Nc1ccc2[nH]ccc2c1 | < 5.00 |  |  |  |  |  |  | 
15 | CCOC(=O)c1nc2ccccc2nc1Nc1cccc(N2CCOCC2)c1 | < 5.00 |  |  |  |  |  |  | 
16 | O=C(O)c1nc2ccccc2nc1Nc1cccc(N2CCOCC2)c1 | 6.00 | < 5.00 | < 5.00 | < 5.00 | < 5.00 | < 5.00 | 4.24 | > 10
17 | CCOC(=O)c1nc2ccccc2nc1Nc1ccc(O)cc1 | < 5.00 |  |  |  |  |  |  | 
18 | CCOC(=O)c1nc2ccccc2nc1Nc1cccc(O)c1 | < 5.00 |  |  |  |  |  |  | 
